Laboratory results reported in ChEMBL document CHEMBL4130546, “Structures of the Largest Amphidinol Homologues from the Dinoflagellate Amphidinium carterae and Structure-Activity Relationships” (J Nat Prod, 2017).

Assays:
[1] = system: Lipid bilayer; assay: Membrane disrupting activity in large unilamellar vesicles assessed as calcein AM dye leakage at 10 uM by fluorescence assay relative to control; type: physicochemical
How it was run: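 Calcein-loaded POPC or POPC/cholesterol (9:1 mol ratio) LUVs, with excess dye removed by Sepharose 4B gel filtration in Tris-HCl pH 7.5 containing 1 mM EDTA and 150 mM NaCl. Lipid at 27 μM in PBS. Fluorescence (ex 490/em 517 nm) read before and after adding compound. Triton X-100 was then added to define 100% leakage.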

[2] = system: Aspergillus niger; assay: Antifungal activity against Aspergillus niger NBRC 31032 after 2 days by paper disk method; type: functional
How it was run: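 A. niger grown 2 days at 25 °C in glucose/peptone broth, spread on agar of the same medium (1.5% agar). Samples in MeOH spotted on 8 mm paper disks, up to 60 μg/disk; after 2 days at 25 °C the inhibition zone was measured and minimum effective concentration recorded.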

[3] = system: Erythrocyte; assay: Hemolytic activity in human erythrocytes after 18 hrs by colorimetric method; type: ADME, cell-based
How it was run: (§1)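 Human RBCs washed in PBS (pH 7.4) by centrifugation and diluted to a 1% suspension (~1.7 × 10^7 cells/mL). 190 μL suspension mixed with 10 μL sample (up to 80 μM) or PBS; water-lysed RBCs served as 100%. Incubated at 37 °C for 18 h, centrifuged, supernatant absorbance read at 450 nm. % hemolysis and EC50 taken from dose-response curves.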

[4] = system: Lipid bilayer; assay: Membrane disrupting activity in POPC large unilamellar vesicles assessed as calcein AM dye leakage at 80 uM by fluorescence assay relative to control; type: physicochemical
How it was run: (§2)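 Calcein-loaded LUVs of POPC or POPC/Chol (9:1 mol) freed of external dye on Sepharose 4B in Tris-HCl pH 7.5, EDTA, NaCl. Vesicles diluted in PBS to 27 μM lipid and fluorescence read (ex 490/em 517 nm). Sample added and fluorescence re-read, then Triton X-100 added to give 100% leakage.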

[5] = system: Lipid bilayer; assay: Membrane disrupting activity in POPC/cholesterol large unilamellar vesicles assessed as calcein AM dye leakage at 80 uM by fluorescence assay relative to control; type: physicochemical; how it was run: as §2
[6] = system: Lipid bilayer; assay: Membrane disrupting activity in POPC/cholesterol large unilamellar vesicles assessed as calcein AM dye leakage at 20 uM by fluorescence assay relative to control; type: physicochemical; how it was run: as §2
[7] = system: Lipid bilayer; assay: Membrane disrupting activity in POPC large unilamellar vesicles assessed as calcein AM dye leakage at 20 uM by fluorescence assay relative to control; type: physicochemical; how it was run: as §2
[8] = Hemolytic activity in human erythrocytes at 20 uM after 18 hrs by colorimetric method; type: ADME, cell-based, Erythrocyte; conditions: read-out: Activity; how it was run: as §1

**Q.** Which Activity [1] does the source give for `C=C/C=C/CC/C=C/C=C/C=C/CC/C=C/[C@H](O)[C@H](O)[C@@H]1O[C@@H]([C@H](O)[C@H](O)C(=C)CC[C@@H](O)[C@H]2C[C@@H](O)[C@@H](O)[C@H]([C@@H](O)[C@H](O)/C=C(\C)CC[C@H](O)C[C@H](O)[C@H](O)[C@@H](C)C[C@H](O)[C@@H](O)CCCCC[C@@H](O)CCC[C@@H](O)/C=C/C[C@@H](O)/C=C/C[C@@H](O)CO)O2)C[C@@H](O)[C@H]1O` here?
**A.** Its Activity is 100%.

**Q.** For `C=CCC/C=C/C=C/C=C/CC/C=C/C(O)C(O)[C@@H]1O[C@@H](C(O)C(O)C(=C)CCC(O)[C@H]2C[C@@H](O)[C@@H](O)[C@H](C(O)C(O)/C=C(\C)CCC(O)CC(O)C(O)C(C)CC(O)CC(C)/C=C(\C)CC(O)CC(C)CCC(O)CC(O)C(O)C(C)CC(O)CC(O)C(O)C(C)C(O)CCCC(O)CCCC(O)CCCC(O)/C=C/CC(O)/C=C/CO)O2)C[C@@H](O)[C@H]1O` (stereo not given in full), which MEC [2] is on record?
**A.** Its MEC is >15 µg.

**Q.** What about the EC50 [3] of the same compound?
**A.** Its EC50 is > 10000 nM.

**Q.** And the Activity [4]?
**A.** The Activity was 20%.

**Q.** And the Activity [5]?
**A.** Its Activity is 20%.

**Q.** And the Activity [6]?
**A.** Its Activity is < 50%.

**Q.** What about the Activity [7] of the same compound?
**A.** The Activity was < 50%.

**Q.** Which MEC [2] does the source give for `C=CCC/C=C/C=C/C=C/CC/C=C/C(O)C(O)C1OC(C(O)C(O)C(=C)CCC(O)C2CC(O)C(O)C(C(O)C(O)/C=C(\C)CCC(O)CC(O)C(O)C(C)CC(O)CC(C)/C=C(\C)CC(O)CC(C)CC(O)C3CC(O)C(O)C(CC(O)CC(O)CO)O3)O2)CC(O)C1O` (stereo not given) here?
**A.** Its MEC is 6 µg.

**Q.** What about the EC50 [3] of the same compound?
**A.** The EC50 was 1700 nM.

**Q.** Which results are given for `C=CCC/C=C/C=C/C=C/CC/C=C/C(O)C(O)C1OC(C(O)C(O)C(=C)CCC(O)C2CC(O)C(O)C(C(O)C(O)/C=C(\C)CCC(O)CC(O)C(O)C(C)CC(O)C(O)CCCC(O)CCCC(O)CCCC(O)/C=C/CC(O)/C=C/CC(O)CO)O2)CC(O)C1O` (stereo not given)?
**A.** MEC [2]: 6 µg; EC50 [3]: 2900 nM

**Q.** For `C=CCC/C=C/C=C/C=C/CC/C=C/C(O)C(O)[C@@H]1O[C@@H](C(O)C(O)C(=C)CCC(O)[C@H]2C[C@@H](O)[C@@H](O)[C@H](C(O)C(O)/C=C(\C)CCC(O)CC(O)C(O)C(C)CC(O)CC(C)/C=C(\C)CC(O)CC(C)CCC(O)CC(O)C(O)C(C)C(O)CCCC(O)CCCC(O)CCCC(O)/C=C/CC(O)/C=C/CO)O2)C[C@@H](O)[C@H]1O` (stereo not given in full), which MEC [2] is on record?
**A.** Its MEC is >15 µg.

**Q.** And the EC50 [3]?
**A.** Its EC50 is 1000 to 3000 nM.

**Q.** And the hemolysis at 18 h, 20 µM [8]?
**A.** Its hemolysis at 18 h, 20 µM is < 100%.

**Q.** And the Activity [4]?
**A.** Its Activity is 20%.

**Q.** And the Activity [5]?
**A.** Its Activity is 20%.

**Q.** What about the Activity [6] of the same compound?
**A.** Its Activity is < 50%.

**Q.** What about the Activity [7] of the same compound?
**A.** The Activity was < 50%.

**Q.** Which results are given for `C=CCC/C=C/C=C/C=C/CC/C=C/C(O)C(O)C1OC(C(O)C(O)C(=C)CCC(O)C2CC(O)C(O)C(C(O)C(O)/C=C(\C)CCC(O)CC(O)C(O)C(C)CC(O)C(O)CC(C)CC/C=C/CC(O)CO)O2)CC(O)C1O` (stereo not given)?
**A.** MEC [2]: 8 µg; EC50 [3]: 1200 nM
